Among the data in ChEMBL document CHEMBL3758144, “Dihydroisocoumarin Derivatives from Marine-Derived Fungal Isolates and Their Anti-inflammatory Effects in Lipopolysaccharide-Induced BV2 Microglia” (J Nat Prod, 2015) are inhibition, Activity and IC50 values, retold here.

Activity calls are given as the source filed them. The rule behind the calls is not given here.

The subject of data set [1] is BV-2. As to the kind of experiment: Inhibition of LPS-induced COX2 expression in […] BV2 cells pretreated for 30 mins followed by LPS stimulation measured for 24 hrs by Western blot analysis. Type of data set: functional, cell-based. The conditions noted are these: Mus musculus. Summed up: (§1)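 BV2 microglia pretreated 30 min with test agent at 20−80 μM, then LPS 1 μg/mL for 24 h. Lysates in 20 mM Tris-HCl pH 7.4 with protease inhibitors, protein by Lowry. SDS-PAGE, nitrocellulose transfer, milk block, ECL detection. Band densitometry normalized to β-actin.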
Background: In western blotting, separated proteins are transferred to a membrane and probed.

For data set [2], the system named is BV-2. As to the kind of experiment: Inhibition of LPS-induced iNOS expression in […] BV2 cells pretreated for 30 mins followed by LPS stimulation measured for 24 hrs by Western blot analysis. Type of data set: functional, cell-based. As to conditions: Mus musculus. In short, it runs like this: as §1
Data set [3] is described as follows: Cytotoxicity against […] BV2 cells at 10 to 80 uM by MTT assay. The conditions noted are these: bv-2, 80 µM. In kind it is cell-based. In short, it runs like this:
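MTT added to BV2 cell suspension (1 × 10^5 cells/mL), incubated 30 min. Formazan dissolved in acidic 2-propanol and read at 540 nm. Compounds tested at 10−80 μM.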
(Tetrazolium dyes change colour on reduction, which living cells bring about.)

Data set [4] can be described thus: (§2) Antiinflammatory activity in LPS-induced […] BV2 cells assessed as reduction in NO production pretreated for 30 mins followed by LPS stimulation measured for 24 hrs by Greiss assay. In kind it is functional, cell-based. As to conditions: BV-2. In short, it runs like this:
(§3)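 BV2 microglia in DMEM with 10% heat-inactivated FBS, penicillin/streptomycin and 2 mM L-glutamine at 37 °C, 5% CO2. Pretreated 30 min with test agent (10−80 μM range), then LPS 1 μg/mL for 24 h. Nitrite in supernatant measured by Griess reagent, absorbance at 525 nm. IC50 from mean of three experiments ± SD.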

The test system of data set [5] is BV-2. Described as §2. In kind it is functional, cell-based. The conditions noted are these: Mus musculus. In short, it runs like this: as §3
Data set [6] in a line: (§4) Antiinflammatory activity in LPS-induced […] BV2 cells assessed as reduction in PGE2 production pretreated for 30 mins followed by LPS stimulation measured for 24 hrs by ELISA. As to conditions: BV-2. In kind it is functional, cell-based. In short, it runs like this:
(§5)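 BV2 microglia cultured in 24-well plates and preincubated 30 min with test agent (10−80 μM range), then stimulated 24 h with LPS 1 μg/mL. Supernatant PGE2 quantified by ELISA kit. IC50 from mean of three experiments ± SD.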

The test system of data set [7] is BV-2. Described as §4. In kind it is functional, cell-based. The conditions noted are these: Mus musculus. Summed up:
as §5

For data set [8], the target named is T1, NF-kappa-B inhibitor alpha (Homo sapiens) (UniProt P25963).
T1 sequence (whole entry): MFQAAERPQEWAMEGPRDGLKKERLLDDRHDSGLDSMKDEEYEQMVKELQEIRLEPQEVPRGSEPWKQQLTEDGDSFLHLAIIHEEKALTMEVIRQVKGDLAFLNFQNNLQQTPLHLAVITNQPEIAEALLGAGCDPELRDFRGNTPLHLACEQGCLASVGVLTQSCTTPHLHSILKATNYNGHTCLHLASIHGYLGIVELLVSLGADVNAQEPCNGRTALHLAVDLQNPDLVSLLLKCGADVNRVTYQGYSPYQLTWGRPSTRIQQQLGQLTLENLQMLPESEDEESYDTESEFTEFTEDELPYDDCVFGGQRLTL
As to the kind of experiment: Inhibition of IkappaB-alpha degradation in LPS-induced […] BV2 cells pretreated for 30 mins followed by LPS stimulation for 30 mins by Western blot analysis. Type of data set: cell-based. The conditions noted are these: BV-2. In short, it runs like this: (§6)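 BV2 microglia pretreated 30 min with test agent (20, 40, 80 μM), then LPS for 30 min. Cytosolic and nuclear fractions prepared with NE-PER reagents. Western blot for IκB-α, phospho-IκB-α, p65 and p50. Densitometry normalized to β-actin (cytosol) or PCNA (nucleus). Mean of three experiments ± SD.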

Data set [9] addresses T1, NF-kappa-B inhibitor alpha (Homo sapiens). As to the kind of experiment: Inhibition of IkappaB-alpha phosphorylation in LPS-induced […] BV2 cells pretreated for 30 mins followed by LPS stimulation for 30 mins by Western blot analysis. As to conditions: BV-2. Type of data set: cell-based. In short, it runs like this:
as §6

The target in data set [10] is Transcription factor p65 (Homo sapiens) (UniProt Q04206). As to the kind of experiment: Inhibition of LPS-induced p65 translocation from cytosol to nucleus in […] BV2 cells pretreated for 30 mins followed by LPS stimulation for 30 mins by Western blot analysis. In kind it is cell-based. As to conditions: BV-2. In short, it runs like this: as §6
Sequence of Transcription factor p65 (Homo sapiens) (Q04206 whole entry): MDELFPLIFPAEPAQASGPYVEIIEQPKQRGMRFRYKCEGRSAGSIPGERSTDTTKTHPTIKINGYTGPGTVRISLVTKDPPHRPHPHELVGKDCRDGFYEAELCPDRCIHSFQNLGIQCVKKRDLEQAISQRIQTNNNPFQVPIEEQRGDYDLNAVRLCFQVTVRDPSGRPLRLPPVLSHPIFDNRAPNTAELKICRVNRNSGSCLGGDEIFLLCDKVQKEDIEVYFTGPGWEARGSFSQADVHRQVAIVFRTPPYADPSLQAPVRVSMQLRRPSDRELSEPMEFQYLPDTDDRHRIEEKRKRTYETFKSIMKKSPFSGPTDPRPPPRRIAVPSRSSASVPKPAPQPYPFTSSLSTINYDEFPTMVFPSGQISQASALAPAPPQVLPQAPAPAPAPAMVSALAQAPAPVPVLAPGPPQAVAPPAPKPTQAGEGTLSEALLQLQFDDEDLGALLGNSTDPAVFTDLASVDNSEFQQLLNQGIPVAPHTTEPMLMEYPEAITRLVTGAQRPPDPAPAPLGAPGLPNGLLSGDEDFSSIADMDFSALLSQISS
Data set [11] addresses T2, Nuclear factor NF-kappa-B p105 subunit (Homo sapiens) (UniProt P19838).
T2 sequence (whole entry): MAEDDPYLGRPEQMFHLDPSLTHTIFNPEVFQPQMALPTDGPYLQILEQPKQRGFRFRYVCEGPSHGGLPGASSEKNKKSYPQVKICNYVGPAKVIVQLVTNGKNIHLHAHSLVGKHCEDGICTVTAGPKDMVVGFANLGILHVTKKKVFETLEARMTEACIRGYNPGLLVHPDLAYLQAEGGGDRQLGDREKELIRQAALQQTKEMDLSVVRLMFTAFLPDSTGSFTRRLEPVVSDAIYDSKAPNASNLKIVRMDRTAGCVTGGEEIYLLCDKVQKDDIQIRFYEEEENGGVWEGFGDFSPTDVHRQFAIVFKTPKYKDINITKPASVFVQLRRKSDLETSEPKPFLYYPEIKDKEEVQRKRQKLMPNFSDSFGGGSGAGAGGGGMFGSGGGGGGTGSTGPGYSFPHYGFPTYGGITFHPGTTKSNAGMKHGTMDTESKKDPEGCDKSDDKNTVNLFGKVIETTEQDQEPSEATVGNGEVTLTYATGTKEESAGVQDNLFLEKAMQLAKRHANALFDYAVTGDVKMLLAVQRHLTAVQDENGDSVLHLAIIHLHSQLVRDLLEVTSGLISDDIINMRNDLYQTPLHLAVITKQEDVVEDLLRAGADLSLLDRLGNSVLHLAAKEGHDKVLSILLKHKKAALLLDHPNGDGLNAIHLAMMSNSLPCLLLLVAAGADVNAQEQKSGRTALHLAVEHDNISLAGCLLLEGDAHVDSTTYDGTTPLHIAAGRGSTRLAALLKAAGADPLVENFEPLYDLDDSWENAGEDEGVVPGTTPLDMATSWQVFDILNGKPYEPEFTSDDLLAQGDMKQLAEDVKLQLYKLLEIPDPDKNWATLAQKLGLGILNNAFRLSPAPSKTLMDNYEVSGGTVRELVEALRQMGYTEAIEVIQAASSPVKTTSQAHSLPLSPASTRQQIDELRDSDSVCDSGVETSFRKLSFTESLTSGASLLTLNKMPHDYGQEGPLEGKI
As to the kind of experiment: Inhibition of LPS-induced p50 translocation from cytosol to nucleus in […] BV2 cells pretreated for 30 mins followed by LPS stimulation for 30 mins by Western blot analysis. In kind it is cell-based. The conditions noted are these: BV-2. In short, it runs like this:
as §6

The subject of data set [12] is BV-2. In words: Inhibition of ERK phosphorylation in […] BV2 cells at 20 to 80 uM pretreated for 30 mins followed by LPS stimulation for 30 mins by Western blot analysis. Type of data set: cell-based. In short, it runs like this:
(§7)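 BV2 microglia pretreated 30 min with test agent (20−80 μM), then LPS 1 μg/mL for 30 min. Total and phosphorylated ERK, JNK and p38 detected by Western blot (SDS-PAGE, nitrocellulose, ECL).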

Data set [13] can be described thus: Effect on ERK expression in […] BV2 cells at 20 to 80 uM pretreated for 30 mins followed by LPS stimulation for 30 mins by Western blot analysis. In kind it is ADME, cell-based. As to conditions: bv-2, 0.5 h. In short, it runs like this: as §7
The nature of data set [14]: Effect on JNK expression in […] BV2 cells at 20 to 80 uM pretreated for 30 mins followed by LPS stimulation for 30 mins by Western blot analysis. In kind it is ADME, cell-based. The conditions noted are these: bv-2, 0.5 h. Summed up:
as §7

Data set [15] in a line: Effect on p38 expression in […] BV2 cells at 20 to 80 uM pretreated for 30 mins followed by LPS stimulation for 30 mins by Western blot analysis. In kind it is ADME, cell-based. As to conditions: bv-2, 0.5 h. Summed up: as §7
Another data set concerns p38 MAPK (Mus musculus). In words: Inhibition of p38 phosphorylation in mouse BV2 cells pretreated for 30 mins followed by LPS stimulation for 30 mins by Western blot analysis. As to conditions: BV-2.
In another data set the test system is JNK (Mus musculus). In words: Inhibition of JNK phosphorylation in mouse BV2 cells at 20 to 80 uM pretreated for 30 mins followed by LPS stimulation for 30 mins by Western blot analysis. As to conditions: BV-2.

The IC50 is the point on the concentration scale where inhibition reaches its midpoint. `C[C@H]1CCC[C@H](C[C@H]2Cc3cc(O)cc(O)c3C(=O)O2)O1` [CLADOSPORIN]: the inhibition result in the data set with BV-2 [1] and in the data set on BV-2 [2] was “Dose-dependent effect” each time. For the same molecule, the values for the Activity result (in [3]; in the data set on BV-2 [5]; in the data set on BV-2 [7]) were “Non-toxic”, “Dose-dependent effect” and “Dose-dependent effect”, respectively. Besides, the half-inhibitory concentration (IC50) in [4] was 24 µM; in data set [6], 27 µM.
As for `COc1cc(O)cc2c1C(=O)O[C@@H](C[C@H]1CCC[C@H](C)O1)C2`, the inhibition result with BV-2 [1] and with BV-2 [2] was “Dose-dependent effect” each time. The Activity result in data set [3] is “Non-toxic”; with BV-2 [5], “Dose-dependent effect”; with BV-2 [7] it was “Dose-dependent effect”. The figures for the IC50 in data set [4] and in data set [6] were 28 µM and 30 µM, respectively.
With `C[C@@H]1O[C@@H](C[C@H]2Cc3cc(O)cc(O)c3C(=O)O2)CC[C@@H]1O`, the inhibition result with BV-2 [1] and in the data set with BV-2 [2] was “Dose-dependent effect” throughout. The values for the Activity result (in data set [3]; in the data set with BV-2 [5]; in the data set with BV-2 [7]) were “Non-toxic”, “Dose-dependent effect” and “Dose-dependent effect”, respectively. In addition, the IC50 was 20 µM in data set [4] and 23 µM in data set [6].
As to `C[C@H]1C[C@@H](O)C[C@H](C[C@H]2Cc3cc(O)cc(O)c3C(=O)O2)O1`, the inhibition result in the data set with BV-2 [1] and in the data set with BV-2 [2] was “Dose-dependent effect” in each case. The Activity entry was “Non-toxic” in [3], “Dose-dependent effect” with BV-2 [5] and “Dose-dependent effect” in the data set on BV-2 [7]. The IC50 in [4] is 65 µM; in data set [6], 61 µM.
Turning to `COc1cc(O)c2c(c1)C[C@H](C[C@H]1CCC[C@H](C)O1)OC2=O`, the inhibition entry with BV-2 [1] and in the data set with BV-2 [2] was “Dose-dependent effect” each time. Moreover, the Activity result in data set [3] is “Non-toxic”; in the data set on BV-2 [5], “Dose-dependent effect”; with BV-2 [7], “Dose-dependent effect”. For the same molecule, the concentration for half-maximal inhibition (IC50) in [4] and in [6] was 21 µM throughout.
In the case of `C[C@H]1CCC[C@H](C[C@H]2Cc3cc(O)cc(O[C@H]4O[C@H](CO)[C@@H](O)[C@H]4O)c3C(=O)O2)O1`, the inhibition result (in data set [8]; in data set [9]; in the data set with BV-2 [1]; with BV-2 [2]; in [10]; in data set [11]) was “Dose-dependent effect” in each case. Further, the Activity entry in data set [3] is “Non-toxic”; in the data set on BV-2 [5], “Dose-dependent effect”; with BV-2 [7] it was “Dose-dependent effect”; in data set [13], “Non-toxic”; in data set [14], “Non-toxic”; in [15] it was “Non-toxic”. Moreover, in the data set with p38 MAPK (Mus musculus), the Activity result is “Dose-dependent effect”. Also, the results for the IC50 in data set [4] and in [6] were 33 µM and 34 µM, respectively. The inhibition result with BV-2 [12] and in the data set on JNK (Mus musculus) was “inactive” each time.
